SMILES strings stand for the structures. Where two headings read alike, the source gives them in different places.

In general, IC50 refers to the concentration that inhibits the measured activity by half.

Data set [1] relates to HT-29 human colon cancer cell line. In words: SRB cytotoxicity assay, HT-29. The data set is classed as cell-based. The conditions noted are these: HT-29, 72 h, read-out: IC50 HT-29 72 h. On the technique in general: In SRB staining, fixed cells bind dye roughly in proportion to their protein.
Data set [2] concerns Raji human Burkitt's lymphoma cells. In words: MTS growth inhibition assay, Raji cells. The data set is classed as cell-based. (In general: Tetrazolium dyes change colour on reduction, which living cells bring about.)
In data set [3] the test system is quinone reductase in Hepa 1c1c7 murine hepatoma cell line. The experiment in a line: Quinone reductase induction assay. The format is cell-based. The settings on record: Mus musculus, Hepa-1c1c7, read-out: CD (concentration required to double quinone reductase activity), Hepa 1c1c7 cells; average ± SD, three independent experiments.
The subject of data set [4] is 697 human acute lymphoblastic leukemia cells. In words: MTS growth inhibition assay, 697 cells. The format is cell-based. The conditions noted are these: read-out: IC50 values in 697 cells (range).
Data set [5] has as its system HT-29 human colon cancer cells. In words: In vivo hollow fiber assay, HT-29. The conditions noted are these: HT-29 in hollow fibers in mice, any dose, ip once daily. A digest of the protocol: (§1)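 HT-29 cells (1 × 10^6 per mL), alongside other human cancer lines, grown in hollow fibers implanted ip and sc in immunodeficient female NCr nu/nu mice. Test compound given by ip injection once daily: first run at 5, 10, 15, 30 mg/kg in 30% cyclodextrin; repeat run at 0.5, 1, 2 mg/kg. Positive controls: bortezomib 1 mg/kg ip (first run); paclitaxel 5 mg/kg ip (repeat run).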

Data set [6] relates to immunodeficient female NCr nu/nu mice. The experiment in a line: Toxicity to mice in the hollow fiber assay. The data set is classed as in vivo. A digest of the protocol: as §1

`COc1ccc2c(c1/C=C/C(C)(C)O)O[C@H](c1ccccc1)CC2=O` [Compound 4, (2S)-2,3-dihydrotephroapollin C]: the IC50 in data set [1] was greater than 10 µM; in data set [2] (48 h, read-out: IC50 Raji 48 h) it was greater than 10 µM; in data set [2] (72 h, read-out: IC50 Raji 72 h), greater than 10 µM.

Turning to `COc1ccc2c(c1C1=COC(C)(C)C1=O)O[C@H](c1ccccc1)CC2=O` [Compound 3, (2S)-2,3-dihydrotephroglabrin], the IC50 in data set [1] was greater than 10 µM; in data set [2] (48 h, read-out: IC50 Raji 48 h) it was greater than 10 µM; in data set [2] (72 h, read-out: IC50 Raji 72 h) it was greater than 10 µM. Also, the EC (2-fold induction) in data set [3] is less than 10 µM.

As for `COc1cc2c(cc1OC)[C@]1(O)C(=O)c3ccc4c(c3O[C@@H]1CO2)C=CC(C)(C)O4` [Compound 9, tephrosin], the IC50 in data set [4] was 5.4 to 9 µM.

For `COc1cc2c(c(O)c1C(=O)/C=C/c1ccccc1)[C@H]1[C@@H](O2)OC(C)(C)[C@@H]1OC(C)=O` [Compound 10, (+)-tephropurpurin], the IC50 is greater than 10 µM in data set [1]; greater than 10 µM in data set [2] (48 h, read-out: IC50 Raji 48 h); greater than 10 µM in data set [2] (72 h, read-out: IC50 Raji 72 h).

As to `C=C(C)[C@H]1Cc2c(ccc3c2O[C@@H]2COc4cc(OC)c(OC)cc4[C@]2(O)C3=O)O1` [Compound 7, cis-(6aβ,12aβ)-hydroxyrotenone], the “net reduction of relative percent cell growth” value in data set [5] was “No effect”. Also, the toxicity to mice result in data set [6] (ip 0.5, 1 and 2 mg/kg once daily) is recorded as “no noticeable toxicity”. The lethality to mice result in data set [6] (ip 5, 10, 15 and 30 mg/kg once daily) was “lethal”.

In the case of `CC1(C)O[C@@H]2Oc3ccc(C(=O)/C=C/c4ccccc4)c(O)c3[C@@H]2[C@H]1O` [Compound 11, (+)-tephrosone], the IC50 in data set [1] was greater than 10 µM; in data set [2] (48 h, read-out: IC50 Raji 48 h) it was greater than 10 µM; in data set [2] (72 h, read-out: IC50 Raji 72 h), greater than 10 µM.

Take `COc1ccc2c(c1/C=C/C(C)(C)OC)O[C@H](c1ccccc1)CC2=O` [Compound 6, (2S)-7-methoxy-8-(3-methoxy-3-methyl-but-1-enyl)flavanone]: the IC50 in data set [1] was greater than 10 µM; in data set [2] (48 h, read-out: IC50 Raji 48 h), greater than 10 µM; in data set [2] (72 h, read-out: IC50 Raji 72 h), greater than 10 µM. Also, in data set [3], the EC (2-fold induction) was less than 10 µM.

Source of the values: article PMC3806331 (Journal of natural products, 2013).
